# Reference: the M2OR odorant receptor database
# Tests used:
# Conditions in all cases: stereoisomer not certain
# UniProt E9PVX1 = target: T1, UniProt E9PVX1
# T1 sequence (whole entry): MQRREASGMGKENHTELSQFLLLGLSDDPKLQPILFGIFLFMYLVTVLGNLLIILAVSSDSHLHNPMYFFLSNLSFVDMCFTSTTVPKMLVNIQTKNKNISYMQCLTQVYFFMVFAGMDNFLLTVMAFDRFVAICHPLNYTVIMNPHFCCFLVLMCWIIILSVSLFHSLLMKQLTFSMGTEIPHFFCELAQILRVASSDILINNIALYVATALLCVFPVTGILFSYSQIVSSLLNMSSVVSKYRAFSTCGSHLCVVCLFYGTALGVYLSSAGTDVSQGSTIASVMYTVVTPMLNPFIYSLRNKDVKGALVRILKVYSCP
# Procedure, shortened: (§1)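 Whether a receptor–molecule pair is responsive (active) rests on the original authors' judgment that its measured signal was statistically different from baseline. Pairs without that judgment are non-responsive (inactive). Sources used varied assay methods, commonly transient luciferase assays in mammalian cell lines.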
# UniProt E9PZ66 = target: T2, UniProt E9PZ66
# T2 sequence (whole entry): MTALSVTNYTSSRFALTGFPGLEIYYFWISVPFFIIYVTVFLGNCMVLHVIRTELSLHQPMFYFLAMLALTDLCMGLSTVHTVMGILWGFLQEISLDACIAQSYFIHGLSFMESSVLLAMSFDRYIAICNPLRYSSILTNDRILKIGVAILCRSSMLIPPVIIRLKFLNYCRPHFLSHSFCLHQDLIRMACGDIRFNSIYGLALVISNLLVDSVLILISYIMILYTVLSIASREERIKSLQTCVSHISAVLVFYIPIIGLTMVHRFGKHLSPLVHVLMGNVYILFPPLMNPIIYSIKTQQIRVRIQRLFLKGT
# Procedure, shortened: as §1
# UniProt E9Q4X7 = target: T3, UniProt E9Q4X7
# T3 sequence (whole entry): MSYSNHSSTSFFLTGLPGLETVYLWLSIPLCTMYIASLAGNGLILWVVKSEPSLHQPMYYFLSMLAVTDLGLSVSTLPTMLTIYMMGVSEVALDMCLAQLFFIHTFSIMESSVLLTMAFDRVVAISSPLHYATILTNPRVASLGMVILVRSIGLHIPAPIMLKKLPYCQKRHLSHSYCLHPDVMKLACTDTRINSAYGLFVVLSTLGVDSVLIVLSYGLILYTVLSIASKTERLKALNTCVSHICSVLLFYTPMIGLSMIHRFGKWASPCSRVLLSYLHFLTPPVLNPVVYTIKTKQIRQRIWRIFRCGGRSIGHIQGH
# Procedure, shortened: as §1
# UniProt E9Q546 = target: T4, UniProt E9Q546
# T4 sequence (whole entry): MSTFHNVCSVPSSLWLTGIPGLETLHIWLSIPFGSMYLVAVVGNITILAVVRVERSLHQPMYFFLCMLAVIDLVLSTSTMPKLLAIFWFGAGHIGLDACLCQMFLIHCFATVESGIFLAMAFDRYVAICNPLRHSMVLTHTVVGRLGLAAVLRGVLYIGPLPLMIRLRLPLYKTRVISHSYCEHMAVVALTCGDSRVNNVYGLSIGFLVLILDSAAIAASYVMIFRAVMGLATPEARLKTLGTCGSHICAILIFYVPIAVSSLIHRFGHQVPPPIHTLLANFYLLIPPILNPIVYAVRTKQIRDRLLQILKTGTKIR
# Procedure, shortened: as §1
# UniProt E9Q6Z7 = target: T5, UniProt E9Q6Z7
# T5 sequence (whole entry): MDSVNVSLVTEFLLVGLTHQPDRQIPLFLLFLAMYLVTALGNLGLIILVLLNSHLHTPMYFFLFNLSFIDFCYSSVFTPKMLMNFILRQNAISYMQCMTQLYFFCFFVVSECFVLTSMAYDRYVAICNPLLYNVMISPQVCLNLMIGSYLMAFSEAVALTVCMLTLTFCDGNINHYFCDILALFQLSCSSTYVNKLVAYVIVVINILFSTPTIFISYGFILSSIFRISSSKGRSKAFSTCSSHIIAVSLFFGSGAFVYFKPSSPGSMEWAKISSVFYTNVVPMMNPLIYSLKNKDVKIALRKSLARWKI
# Procedure, shortened: as §1
# UniProt L7MU75 = target: T6, UniProt L7MU75
# T6 sequence (whole entry): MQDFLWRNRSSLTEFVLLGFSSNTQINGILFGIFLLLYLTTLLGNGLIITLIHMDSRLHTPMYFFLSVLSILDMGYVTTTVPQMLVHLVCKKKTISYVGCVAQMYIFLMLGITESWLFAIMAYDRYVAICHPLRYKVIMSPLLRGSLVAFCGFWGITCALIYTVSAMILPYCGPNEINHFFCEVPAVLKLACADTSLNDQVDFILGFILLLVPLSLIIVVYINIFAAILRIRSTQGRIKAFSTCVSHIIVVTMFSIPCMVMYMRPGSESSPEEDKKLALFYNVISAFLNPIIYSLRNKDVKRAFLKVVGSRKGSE
# Procedure, shortened: as §1
# UniProt L7N210 = target: T7, UniProt L7N210
# T7 sequence (whole entry): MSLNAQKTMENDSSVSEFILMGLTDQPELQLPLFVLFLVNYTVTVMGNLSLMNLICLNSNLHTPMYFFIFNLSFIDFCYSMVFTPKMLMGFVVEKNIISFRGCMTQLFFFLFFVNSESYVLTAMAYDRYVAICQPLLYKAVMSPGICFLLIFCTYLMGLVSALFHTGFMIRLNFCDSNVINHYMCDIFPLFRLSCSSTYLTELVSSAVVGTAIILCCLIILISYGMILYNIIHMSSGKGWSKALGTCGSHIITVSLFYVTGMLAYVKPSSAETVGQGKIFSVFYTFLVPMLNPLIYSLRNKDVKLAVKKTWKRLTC
# Procedure, shortened: as §1
# UniProt Q3KPB0 = target: T8, UniProt Q3KPB0
# T8 sequence (whole entry): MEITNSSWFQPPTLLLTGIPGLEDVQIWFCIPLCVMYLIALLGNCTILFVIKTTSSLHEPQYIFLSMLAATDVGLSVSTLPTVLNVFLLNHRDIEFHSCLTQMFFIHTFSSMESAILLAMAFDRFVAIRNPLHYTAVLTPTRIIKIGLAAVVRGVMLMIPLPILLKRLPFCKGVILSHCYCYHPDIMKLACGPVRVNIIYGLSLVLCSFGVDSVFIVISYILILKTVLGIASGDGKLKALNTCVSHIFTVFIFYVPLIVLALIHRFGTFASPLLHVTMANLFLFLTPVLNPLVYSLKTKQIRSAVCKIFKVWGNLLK
# Procedure, shortened: as §1
# UniProt Q3U0P3 = target: T9, UniProt Q3U0P3
# T9 sequence (whole entry): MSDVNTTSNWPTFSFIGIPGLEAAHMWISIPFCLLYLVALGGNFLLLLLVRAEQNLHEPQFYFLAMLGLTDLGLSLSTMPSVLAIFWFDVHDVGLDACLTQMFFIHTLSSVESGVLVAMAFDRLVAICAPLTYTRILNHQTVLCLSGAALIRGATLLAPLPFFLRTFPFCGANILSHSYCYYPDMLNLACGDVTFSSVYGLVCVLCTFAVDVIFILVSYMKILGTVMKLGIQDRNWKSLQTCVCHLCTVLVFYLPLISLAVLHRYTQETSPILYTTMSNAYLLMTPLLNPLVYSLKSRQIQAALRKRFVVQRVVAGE
# Procedure, shortened: as §1
# UniProt Q7TQU8 = target: T10, UniProt Q7TQU8
# T10 sequence (whole entry): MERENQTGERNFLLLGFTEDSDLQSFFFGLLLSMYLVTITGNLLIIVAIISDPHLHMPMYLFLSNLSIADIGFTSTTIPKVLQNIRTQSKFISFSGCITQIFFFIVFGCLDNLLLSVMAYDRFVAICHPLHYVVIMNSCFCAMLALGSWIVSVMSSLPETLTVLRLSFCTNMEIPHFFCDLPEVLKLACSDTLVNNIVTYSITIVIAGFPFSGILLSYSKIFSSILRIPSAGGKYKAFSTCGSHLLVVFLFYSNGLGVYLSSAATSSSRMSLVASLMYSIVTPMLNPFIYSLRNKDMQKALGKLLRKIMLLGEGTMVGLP
# Procedure, shortened: as §1
# UniProt Q7TR79 = target: T11, UniProt Q7TR79
# T11 sequence (whole entry): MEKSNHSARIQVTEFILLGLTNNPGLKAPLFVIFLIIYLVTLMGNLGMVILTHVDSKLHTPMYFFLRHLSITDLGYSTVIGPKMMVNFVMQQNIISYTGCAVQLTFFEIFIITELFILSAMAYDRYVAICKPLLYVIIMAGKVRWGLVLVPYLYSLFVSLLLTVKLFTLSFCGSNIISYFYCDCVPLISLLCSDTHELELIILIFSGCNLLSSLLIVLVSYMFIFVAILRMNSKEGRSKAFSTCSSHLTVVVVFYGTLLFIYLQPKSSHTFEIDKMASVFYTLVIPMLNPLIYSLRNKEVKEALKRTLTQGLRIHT
# Procedure, shortened: as §1
# UniProt B2RVX8 = target: T12, UniProt B2RVX8
# T12 sequence (whole entry): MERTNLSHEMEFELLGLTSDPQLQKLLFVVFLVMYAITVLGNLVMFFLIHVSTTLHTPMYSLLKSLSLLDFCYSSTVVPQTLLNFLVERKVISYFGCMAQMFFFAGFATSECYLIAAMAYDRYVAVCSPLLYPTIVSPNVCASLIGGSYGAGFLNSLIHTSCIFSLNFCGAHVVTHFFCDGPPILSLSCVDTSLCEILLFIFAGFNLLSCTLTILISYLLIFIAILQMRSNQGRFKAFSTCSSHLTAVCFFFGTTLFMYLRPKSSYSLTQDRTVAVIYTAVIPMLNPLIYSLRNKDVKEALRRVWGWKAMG
# Procedure, shortened: as §1
# UniProt K7N609 = target: T13, UniProt K7N609
# T13 sequence (whole entry): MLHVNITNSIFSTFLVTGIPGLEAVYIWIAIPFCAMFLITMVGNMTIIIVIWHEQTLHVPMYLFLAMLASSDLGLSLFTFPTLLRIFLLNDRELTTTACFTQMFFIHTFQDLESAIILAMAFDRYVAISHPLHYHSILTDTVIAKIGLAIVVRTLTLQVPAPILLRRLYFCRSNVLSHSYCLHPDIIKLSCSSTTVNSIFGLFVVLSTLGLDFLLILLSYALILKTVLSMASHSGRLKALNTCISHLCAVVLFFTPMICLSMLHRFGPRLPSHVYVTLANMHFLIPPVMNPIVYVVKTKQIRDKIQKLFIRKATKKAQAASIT
# Procedure, shortened: as §1
# UniProt Q7TQV4 = target: T14, UniProt Q7TQV4
# T14 sequence (whole entry): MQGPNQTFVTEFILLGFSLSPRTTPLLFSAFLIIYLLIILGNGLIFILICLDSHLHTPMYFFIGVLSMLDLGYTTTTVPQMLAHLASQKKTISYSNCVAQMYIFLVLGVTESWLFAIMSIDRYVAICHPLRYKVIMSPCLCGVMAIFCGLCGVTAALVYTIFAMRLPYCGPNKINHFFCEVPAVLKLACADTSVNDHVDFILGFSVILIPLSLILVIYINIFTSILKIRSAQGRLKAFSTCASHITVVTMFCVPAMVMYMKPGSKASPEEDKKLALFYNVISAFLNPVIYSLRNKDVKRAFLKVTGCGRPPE
# Procedure, shortened: as §1
# UniProt Q7TR71 = target: T15, UniProt Q7TR71
# T15 sequence (whole entry): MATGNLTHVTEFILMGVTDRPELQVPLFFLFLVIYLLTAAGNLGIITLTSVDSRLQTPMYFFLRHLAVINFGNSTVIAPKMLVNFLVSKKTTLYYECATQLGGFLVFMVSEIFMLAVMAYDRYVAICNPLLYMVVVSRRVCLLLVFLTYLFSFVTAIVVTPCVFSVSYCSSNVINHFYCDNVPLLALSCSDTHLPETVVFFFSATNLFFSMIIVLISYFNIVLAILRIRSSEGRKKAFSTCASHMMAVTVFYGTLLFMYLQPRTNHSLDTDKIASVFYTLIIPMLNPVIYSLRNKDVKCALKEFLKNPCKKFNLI
# Procedure, shortened: as §1
# UniProt Q7TRA3 = target: T16, UniProt Q7TRA3
# T16 sequence (whole entry): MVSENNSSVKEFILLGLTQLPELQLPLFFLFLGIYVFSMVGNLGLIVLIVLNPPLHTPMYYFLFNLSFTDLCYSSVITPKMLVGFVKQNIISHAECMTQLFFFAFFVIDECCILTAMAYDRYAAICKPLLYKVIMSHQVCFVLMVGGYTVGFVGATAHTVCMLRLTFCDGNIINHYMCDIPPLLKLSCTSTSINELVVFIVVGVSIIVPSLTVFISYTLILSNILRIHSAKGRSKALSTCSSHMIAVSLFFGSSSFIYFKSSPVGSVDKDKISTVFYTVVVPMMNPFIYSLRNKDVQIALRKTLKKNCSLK
# Procedure, shortened: as §1
# UniProt Q7TRE4 = target: T17, UniProt Q7TRE4
# T17 sequence (whole entry): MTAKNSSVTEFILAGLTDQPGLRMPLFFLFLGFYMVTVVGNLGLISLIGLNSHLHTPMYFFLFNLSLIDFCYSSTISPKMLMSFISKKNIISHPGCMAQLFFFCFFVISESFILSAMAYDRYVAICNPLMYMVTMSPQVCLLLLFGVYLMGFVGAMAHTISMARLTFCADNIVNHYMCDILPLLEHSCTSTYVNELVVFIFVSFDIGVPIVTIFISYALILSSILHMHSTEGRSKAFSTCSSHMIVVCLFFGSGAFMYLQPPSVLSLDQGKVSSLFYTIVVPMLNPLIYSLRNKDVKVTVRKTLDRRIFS
# Procedure, shortened: as §1
# UniProt E9PXN3 = target: UniProt E9PXN3
# Chain of UniProt E9PXN3 (E9PXN3 as listed by the source): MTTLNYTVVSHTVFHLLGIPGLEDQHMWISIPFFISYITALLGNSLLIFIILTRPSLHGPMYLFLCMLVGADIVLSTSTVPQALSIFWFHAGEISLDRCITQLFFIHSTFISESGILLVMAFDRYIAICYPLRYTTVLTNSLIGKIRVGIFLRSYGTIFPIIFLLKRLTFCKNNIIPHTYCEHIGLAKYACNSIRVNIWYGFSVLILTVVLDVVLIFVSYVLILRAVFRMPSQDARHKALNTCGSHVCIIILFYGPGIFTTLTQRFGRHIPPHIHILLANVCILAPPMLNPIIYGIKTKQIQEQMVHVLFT
# Procedure, shortened: as §1
# UniProt Q7TRM0 = target: UniProt Q7TRM0
# Chain of UniProt Q7TRM0 (Q7TRM0 as listed by the source): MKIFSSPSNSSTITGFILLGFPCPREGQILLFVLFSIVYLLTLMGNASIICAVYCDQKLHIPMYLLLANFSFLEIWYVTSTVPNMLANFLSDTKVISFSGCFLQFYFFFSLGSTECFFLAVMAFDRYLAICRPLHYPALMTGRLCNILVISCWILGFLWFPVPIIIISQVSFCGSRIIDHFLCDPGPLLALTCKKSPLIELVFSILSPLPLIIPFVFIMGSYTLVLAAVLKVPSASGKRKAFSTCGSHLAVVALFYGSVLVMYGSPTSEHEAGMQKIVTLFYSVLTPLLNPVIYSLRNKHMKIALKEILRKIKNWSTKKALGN
# Procedure, shortened: as §1
# 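Also: active if original authors judged signal statistically different from baseline.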
Structure (SMILES),odorant receptor agonist call (UniProt E9PVX1),odorant receptor agonist call (UniProt E9PZ66),odorant receptor agonist call (UniProt E9Q4X7),odorant receptor agonist call (UniProt E9Q546),odorant receptor agonist call (UniProt E9Q6Z7),odorant receptor agonist call (UniProt L7MU75),odorant receptor agonist call (UniProt L7N210),odorant receptor agonist call (UniProt Q3KPB0),odorant receptor agonist call (UniProt Q3U0P3),odorant receptor agonist call (UniProt Q7TQU8),odorant receptor agonist call (UniProt Q7TR79),odorant receptor agonist call (UniProt B2RVX8),odorant receptor agonist call (UniProt K7N609),odorant receptor agonist call (UniProt Q7TQV4),odorant receptor agonist call (UniProt Q7TR71),odorant receptor agonist call (UniProt Q7TRA3),odorant receptor agonist call (UniProt Q7TRE4),odorant receptor agonist call (UniProt E9PXN3),odorant receptor agonist call (UniProt Q7TRM0)
CSSC,inactive,inactive,inactive,inactive,inactive,inactive,inactive,inactive,inactive,inactive,inactive,,,,,,,,
COc1ccc(C=O)cc1,inactive,inactive,inactive,inactive,inactive,inactive,active,inactive,inactive,inactive,inactive,,,,,,,,
C=CCOC(=O)Cc1ccccc1,inactive,inactive,inactive,inactive,inactive,inactive,inactive,inactive,inactive,inactive,inactive,inactive,inactive,inactive,inactive,inactive,inactive,,
O=C(O)CCCCCCCBr,,,,,,,,,,,,,,,,,,inactive,inactive
